Our source for the Activity values is ChEMBL document CHEMBL4043093, “2-Oxo-3, 4-dihydropyrimido[4, 5-d]pyrimidinyl derivatives as new irreversible pan fibroblast growth factor receptor (FGFR) inhibitors” (Eur J Med Chem, 2017).

Assay [1] relates to ALK tyrosine kinase receptor (Homo sapiens), Q9UM73 [L1196M]. Nature of the assay: Inhibition of wild-type human partial length ALK L1196M mutant (I1088 to E1409 residues) expressed in HEK293 cells assessed as residual activity at 1000 nM after 30 mins by Kinomescan method relative to control. It counts as cell-based.
In assay [2] the target is 5'-AMP-activated protein kinase catalytic subunit alpha-1 (Homo sapiens) (UniProt Q13131). The experiment in a line: Inhibition of wild-type human partial length AMPK alpha1 (M1 to E306 residues) expressed in Escherichia coli BL21 assessed as residual activity at 1000 nM after 30 mins by Kinomescan method relative to control.
In assay [3] the target is Macrophage colony-stimulating factor 1 receptor (Homo sapiens) (UniProt P07333). Nature of the assay: Inhibition of wild-type human partial length CSF1R (I564 to S939 residues) expressed in Escherichia coli BL21 assessed as residual activity at 1000 nM after 30 mins by Kinomescan method relative to control.
Assay [4] deals with Casein kinase II subunit alpha' (Homo sapiens) (UniProt P19784). The experiment in a line: Inhibition of wild-type human full length CSNK2A2 (M1 to R350 residues) expressed in HEK293 cells assessed as residual activity at 1000 nM after 30 mins by Kinomescan method relative to control. Type of assay: cell-based. In a few lines: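 Single-point screen at a fixed 1 µM, run within a 456-kinase DiscoveRx KINOMEscan panel. Each kinase's read-out is Percent Control, i.e. signal relative to a control without compound. Hits were scored by a Percent Control < 35 cut-off, and an S(35) selectivity score was calculated across the non-mutant kinases.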

Assay [5] addresses Ephrin type-A receptor 1 (Homo sapiens) (UniProt P21709). Nature of the assay: Inhibition of wild-type human partial length EPHA1 (V588 to I913 residues) expressed in Escherichia coli BL21 assessed as residual activity at 1000 nM after 30 mins by Kinomescan method relative to control.
Assay [6] addresses Mitogen-activated protein kinase 6 (Homo sapiens) (UniProt Q16659). Nature of the assay: Inhibition of wild-type human partial length ERK3 (M1 to P413 residues) expressed in Escherichia coli BL21 assessed as residual activity at 1000 nM after 30 mins by Kinomescan method relative to control.
Assay [7] has as its target Tyrosine-protein kinase Fes/Fps (Homo sapiens) (UniProt P07332). The experiment in a line: Inhibition of wild-type human partial length FES (I527 to R822 residues) expressed in Escherichia coli BL21 assessed as residual activity at 1000 nM after 30 mins by Kinomescan method relative to control.
The target in assay [8] is Glycogen synthase kinase-3 beta (Homo sapiens) (UniProt P49841). The experiment in a line: Inhibition of wild-type human full length GSK3B (M1 to T433 residues) expressed in HEK293 cells assessed as residual activity at 1000 nM after 30 mins by Kinomescan method relative to control. Type of assay: cell-based. The procedure, abridged: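 Single-concentration screen at 1 µM across a 456-kinase KINOMEscan panel. The read-out is Percent Control for each kinase.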

The target of assay [9] is Tyrosine-protein kinase JAK2 (Homo sapiens) (UniProt O60674). The experiment in a line: Inhibition of wild-type human partial length JAK2 JH1 catalytic domain (A829 to G1132 residues) expressed in HEK293 cells assessed as residual activity at 1000 nM after 30 mins by Kinomescan method relative to control. Type of assay: cell-based.
Assay [10] deals with Mast/stem cell growth factor receptor Kit (Homo sapiens), P10721 [V559D]. The experiment in a line: Inhibition of human partial length KIT V559D mutant (Y545 to D952 residues) expressed in Escherichia coli BL21 assessed as residual activity at 1000 nM after 30 mins by Kinomescan method relative to control. The procedure, abridged:
(§1)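 KINOMEscan binding panel of 456 kinases, with the test compound at a single concentration of 1 µM. Read-out is Percent Control.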

Assay [11] deals with Myosin light chain kinase family member 4 (Homo sapiens) (UniProt Q86YV6). The experiment in a line: Inhibition of wild-type human partial length MYLK4 (V79 to S380 residues) expressed in Escherichia coli BL21 assessed as residual activity at 1000 nM after 30 mins by Kinomescan method relative to control.
In assay [12] the target is Mitogen-activated protein kinase 12 (Homo sapiens) (UniProt P53778). Nature of the assay: Inhibition of wild-type human full length p38-gamma (M1 to L367 residues) expressed in HEK293 cells assessed as residual activity at 1000 nM after 30 mins by Kinomescan method relative to control. It counts as cell-based.
Assay [13] concerns the target Cyclin-dependent kinase 16 (Homo sapiens) (UniProt Q00536). Nature of the assay: Inhibition of wild-type human partial length PCTK1 (G160 to A474 residues) expressed in HEK293 cells assessed as residual activity at 1000 nM after 30 mins by Kinomescan method relative to control. Type of assay: cell-based.
Assay [14] relates to Phosphatidylinositol 4,5-bisphosphate 3-kinase catalytic subunit alpha isoform (Homo sapiens), P42336 [E542K]. Nature of the assay: Inhibition of human partial length PIK3CA E542K mutant (R108 to N1068 residues) expressed in HEK293 cells assessed as residual activity at 1000 nM after 30 mins by Kinomescan method relative to control. Type of assay: cell-based. In a few lines: as §1

Assay [15] deals with Phosphatidylinositol 4,5-bisphosphate 3-kinase catalytic subunit gamma isoform (Homo sapiens) (UniProt P48736). Nature of the assay: Inhibition of wild-type human partial length PIK3CG (S144 to A1102 residues) expressed in HEK293 cells assessed as residual activity at 1000 nM after 30 mins by Kinomescan method relative to control. It counts as cell-based.
The target of assay [16] is Ribosomal protein S6 kinase alpha-2 (Homo sapiens) (UniProt Q15349). Nature of the assay: Inhibition of wild-type human partial length C-terminal RSK2 kinase domain 2 (V402 to S715 residues) expressed in HEK293 cells assessed as residual activity at 1000 nM after 30 mins by Kinomescan method relative to control. It counts as cell-based.
Assay [17] addresses Serine/threonine-protein kinase Sgk1 (Homo sapiens) (UniProt O00141). The experiment in a line: Inhibition of wild-type human partial length SGK (I60 to L431 residues) expressed in HEK293 cells assessed as residual activity at 1000 nM after 30 mins by Kinomescan method relative to control. It counts as cell-based.
The target in assay [18] is Serine/threonine-protein kinase Sgk3 (Homo sapiens) (UniProt Q96BR1). Nature of the assay: Inhibition of wild-type human partial length SGK3 (M119 to L496 residues) expressed in HEK293 cells assessed as residual activity at 1000 nM after 30 mins by Kinomescan method relative to control. It counts as cell-based.
The target of assay [19] is STE20/SPS1-related proline-alanine-rich protein kinase (Homo sapiens) (UniProt Q9UEW8). Nature of the assay: Inhibition of wild-type human partial length STK39 (P43 to I357 residues) expressed in HEK293 cells assessed as residual activity at 1000 nM after 30 mins by Kinomescan method relative to control. Type of assay: cell-based.
For assay [20], the target named is Non-receptor tyrosine-protein kinase TYK2 (Homo sapiens) (UniProt P29597). Nature of the assay: Inhibition of wild-type human partial length TYK2 JH1 catalytic domain (V877 to C1187 residues) expressed in HEK293 cells assessed as residual activity at 1000 nM after 30 mins by Kinomescan method relative to control. It counts as cell-based.
For assay [21], the target named is Tyrosine-protein kinase receptor TYRO3 (Homo sapiens) (UniProt Q06418). Nature of the assay: Inhibition of wild-type human partial length TYRO3 (S497 to T814 residues) expressed in Escherichia coli BL21 assessed as residual activity at 1000 nM after 30 mins by Kinomescan method relative to control.

With `COc1cc(OC)c(Cl)c(N2Cc3cnc(Nc4ccc(F)cc4)nc3N(C3CCN(C(=O)/C=C/CN(C)C)CC3)C2=O)c1Cl`, the Activity in assay [1] was 92%; in assay [2] it was 96%; in [3] it was 0.4%; in [4] it was 100%; in assay [5] it was 82%; in assay [6], 100%. For the same compound, the Activity was found to be 40% in assay [7]; 100% in [8]; 100% in assay [9]; 11% in [10]; 85% in [11]; 89% in assay [12]. In addition, the Activity in [13] was found to be 100%; in assay [14], 86%; in assay [15], 100%; in assay [16], 96%; in [17] it was 100%; in assay [18] it was 87%. In addition, the Activity in [19] turned out to be 100%; in assay [20], 83%; in assay [21], 57%.
